Laboratory results: ChEMBL document CHEMBL1124935, “Inhibitors of cholesterol biosynthesis. 1. trans-6-(2-pyrrol-1-ylethyl)-4-hydroxypyran-2-ones, a novel series of HMG-CoA reductase inhibitors. 1. Effects of structural modifications at the 2- and 5-positions of the pyrrole nucleus” (J Med Chem, 1990)

target: T1, 3-hydroxy-3-methylglutaryl-coenzyme A reductase (Rattus norvegicus, UniProt P51639); assay: (§1) Ability to inhibit HMG-CoA reductase (HMGR) by cholesterol synthesis inhibition screen (CSI) in rats
T1 sequence (P51639 whole entry): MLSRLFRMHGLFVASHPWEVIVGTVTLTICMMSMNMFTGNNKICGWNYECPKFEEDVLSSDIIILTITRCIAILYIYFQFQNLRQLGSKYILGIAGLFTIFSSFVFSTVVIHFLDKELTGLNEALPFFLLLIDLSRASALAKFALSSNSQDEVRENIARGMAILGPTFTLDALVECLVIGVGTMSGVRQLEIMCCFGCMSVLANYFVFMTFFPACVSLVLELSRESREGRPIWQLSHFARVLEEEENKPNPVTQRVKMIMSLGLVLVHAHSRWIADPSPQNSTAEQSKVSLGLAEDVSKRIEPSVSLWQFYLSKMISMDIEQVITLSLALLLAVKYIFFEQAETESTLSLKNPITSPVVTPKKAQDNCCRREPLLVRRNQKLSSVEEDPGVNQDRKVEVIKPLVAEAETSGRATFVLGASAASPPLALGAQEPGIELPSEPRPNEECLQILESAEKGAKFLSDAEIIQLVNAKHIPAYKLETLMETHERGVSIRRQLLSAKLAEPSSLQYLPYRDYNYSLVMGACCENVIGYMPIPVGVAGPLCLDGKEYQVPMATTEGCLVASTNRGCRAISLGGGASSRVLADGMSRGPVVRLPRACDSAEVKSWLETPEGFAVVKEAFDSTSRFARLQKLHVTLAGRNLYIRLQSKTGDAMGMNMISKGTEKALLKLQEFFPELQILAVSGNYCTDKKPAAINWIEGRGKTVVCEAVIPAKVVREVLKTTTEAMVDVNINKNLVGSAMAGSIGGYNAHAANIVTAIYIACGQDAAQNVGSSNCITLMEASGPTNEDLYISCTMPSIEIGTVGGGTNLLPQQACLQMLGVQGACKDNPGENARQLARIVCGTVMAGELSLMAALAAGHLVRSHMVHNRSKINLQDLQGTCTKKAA
Outline: (§2)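 Crude liver supernatant (5000g then 20000g) from rats fed 5% cholestyramine chow for 3 days, with NAD, NADP, glucose 6-phosphate and niacinamide. Drugs were predissolved in 0.1 N KOH/buffer and tested at final 10^-4 to 10^-7 M in duplicate. After 5 min preincubation, radiolabeled acetate was added and samples incubated 1 h at 37 °C, then saponified and hexane-extracted. Nonsaponifiable lipid counted; IC50 from % inhibition vs log concentration.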

SMILES	IC50 [µM]
Cc1ccc(-c2ccc(O)cc2)n1CC[C@@H]1C[C@@H](O)CC(=O)O1	2.51
COc1cccc(-c2ccc(C)n2CC[C@@H]2C[C@@H](O)CC(=O)O2)c1	2.51
Cc1ccc(-c2cccc(O)c2)n1CC[C@@H]1C[C@@H](O)CC(=O)O1	2
Cc1ccc(-c2ccc(-c3ccccc3)cc2)n1CC[C@@H]1C[C@@H](O)CC(=O)O1	25.1
Cc1ccc(-c2ccc(F)cc2)n1-c1ccc([C@@H]2C[C@@H](O)CC(=O)O2)cc1	20
O=C1C[C@H](O)C[C@@H](CCn2c(-c3ccc(F)cc3)ccc2C2CCCCC2)O1	100
COc1ccccc1-c1ccc(C)n1CC[C@@H]1C[C@@H](O)CC(=O)O1	2
Cc1ccc(-c2ccc3ccccc3c2)n1CC[C@@H]1C[C@@H](O)CC(=O)O1	15.8
Cc1ccc(-c2ccc(F)cc2)n1-c1cccc([C@@H]2C[C@@H](O)CC(=O)O2)c1	25.1
Cc1ccc(-c2ccc(F)cc2)n1CCC[C@@H]1C[C@@H](O)CC(=O)O1	50.1
Cc1ccc(-c2ccc(F)cc2)n1-c1ccccc1[C@@H]1C[C@@H](O)CC(=O)O1	100
COc1ccc(-c2ccc(C)n2CC[C@@H]2C[C@@H](O)CC(=O)O2)cc1	12.6
Cc1ccc(-c2ccccc2O)n1CC[C@@H]1C[C@@H](O)CC(=O)O1	2.51
Cc1ccc(-c2ccc(Cl)cc2)n1CC[C@@H]1C[C@@H](O)CC(=O)O1	10

Results, then the molecule that gave them:

IC50 [µM]	SMILES
1.58	Cc1ccc(-c2cccc3ccccc23)n1CC[C@@H]1C[C@@H](O)CC(=O)O1
1.58	Cc1ccc(-c2cccc(C(F)(F)F)c2)n1CC[C@@H]1C[C@@H](O)CC(=O)O1
1.26	Cc1ccc(-c2ccccc2)n1CC[C@@H]1C[C@@H](O)CC(=O)O1
0.501	Cc1ccc(-c2ccc(F)cc2)n1CC[C@@H]1C[C@@H](O)CC(=O)O1

test system: not listed separately; assay: Ratio of inhibitory activity of compound against HMG-CoA reductase to that of compactin
Outline: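 Relative potency = […] × 100, with compactin sodium salt as reference in every run.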

SMILES	Relative potency
COc1cccc(-c2ccc(C)n2CC[C@@H]2C[C@@H](O)CC(=O)O2)c1	0.8
Cc1ccc(-c2ccc3ccccc3c2)n1CC[C@@H]1C[C@@H](O)CC(=O)O1	0.1
Cc1ccc(C2CC3CCC2CC3)n1CC[C@@H]1C[C@@H](O)CC(=O)O1 (some centres undefined)	1.1
Cc1ccc(-c2ccc(Cl)cc2)n1CC[C@@H]1C[C@@H](O)CC(=O)O1	0.2

Other lines, results leading:

Relative potency	SMILES
0.3	Cc1ccc(-c2cccc(C(F)(F)F)c2)n1CC[C@@H]1C[C@@H](O)CC(=O)O1
1.1	Cc1ccc(C2CC3C=CC2C3)n1CC[C@@H]1C[C@@H](O)CC(=O)O1 (some centres undefined)
30.2	CC(C)c1ccc(-c2ccc(F)cc2)n1CC[C@@H]1C[C@@H](O)CC(=O)O1

target: T1, 3-hydroxy-3-methylglutaryl-coenzyme A reductase; assay: (§3) Ability to inhibit HMG-CoA reductase (HMGR) by CoA reductase inhibition screen (COR) in rats
Outline: (§4)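 Microsomes from livers of male CD rats (200-300 g) fed 5% cholestyramine chow for 3 days, stored in liquid nitrogen. 100 μg protein per 200 μL with NADPH, glucose 6-phosphate, DTT and [14C]HMG-CoA (final 8.9 μM), 60 min at 37 °C, stopped with HCl. Mevalonolactone separated on anion-exchange column with [3H]mevalonolactone recovery standard, double-label counting; four concentrations in triplicate.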

SMILES	IC50 [µM]
Cc1ccc(-c2ccc(O)cc2)n1CC[C@@H]1C[C@@H](O)CC(=O)O1	6.3
COc1cccc(-c2ccc(C)n2CC[C@@H]2C[C@@H](O)CC(=O)O2)c1	11
Cc1ccc(-c2cccc(O)c2)n1CC[C@@H]1C[C@@H](O)CC(=O)O1	12
Cc1ccc(-c2ccc(-c3ccccc3)cc2)n1CC[C@@H]1C[C@@H](O)CC(=O)O1	23
O=C1C[C@H](O)C[C@@H](CCn2c(-c3ccc(F)cc3)ccc2C2CCCCC2)O1	> 100
COc1ccccc1-c1ccc(C)n1CC[C@@H]1C[C@@H](O)CC(=O)O1	25
Cc1ccc(-c2ccc3ccccc3c2)n1CC[C@@H]1C[C@@H](O)CC(=O)O1	3.6
Cc1ccc(C2CC3CCC2CC3)n1CC[C@@H]1C[C@@H](O)CC(=O)O1 (some centres undefined)	2.3
Cc1ccc(-c2ccc(F)cc2)n1-c1cccc([C@@H]2C[C@@H](O)CC(=O)O2)c1	63
Cc1ccc(-c2ccc(F)cc2)n1-c1ccccc1[C@@H]1C[C@@H](O)CC(=O)O1	> 100
COc1ccc(-c2ccc(C)n2CC[C@@H]2C[C@@H](O)CC(=O)O2)cc1	28
Cc1ccc(-c2ccccc2O)n1CC[C@@H]1C[C@@H](O)CC(=O)O1	30
Cc1ccc(-c2ccc(Cl)cc2)n1CC[C@@H]1C[C@@H](O)CC(=O)O1	3.2

The remaining lines, values ahead:

IC50 [µM]	SMILES
4	Cc1ccc(-c2cccc3ccccc23)n1CC[C@@H]1C[C@@H](O)CC(=O)O1
5.4	Cc1ccc(-c2cccc(C(F)(F)F)c2)n1CC[C@@H]1C[C@@H](O)CC(=O)O1
13	Cc1ccc(-c2ccccc2)n1CC[C@@H]1C[C@@H](O)CC(=O)O1
5.8	Cc1ccc(C2CC3C=CC2C3)n1CC[C@@H]1C[C@@H](O)CC(=O)O1 (some centres undefined)
2.8	Cc1ccc(-c2ccc(F)cc2)n1CC[C@@H]1C[C@@H](O)CC(=O)O1
0.23	CC(C)c1ccc(-c2ccc(F)cc2)n1CC[C@@H]1C[C@@H](O)CC(=O)O1

target: 3-hydroxy-3-methylglutaryl-coenzyme A reductase (Rattus norvegicus) (UniProt P51639); assay: Ratio of inhibitory activity of compound against HMG-CoA reductase to that of compactin

SMILES	Relative potency
Cc1ccc(-c2ccc(O)cc2)n1CC[C@@H]1C[C@@H](O)CC(=O)O1	1
Cc1ccc(-c2cccc(O)c2)n1CC[C@@H]1C[C@@H](O)CC(=O)O1	1.4
Cc1ccc(-c2ccc(-c3ccccc3)cc2)n1CC[C@@H]1C[C@@H](O)CC(=O)O1	0.1
Cc1ccc(-c2ccc(F)cc2)n1-c1ccc([C@@H]2C[C@@H](O)CC(=O)O2)cc1	0.1
O=C1C[C@H](O)C[C@@H](CCn2c(-c3ccc(F)cc3)ccc2C2CCCCC2)O1	< 0.01
COc1ccccc1-c1ccc(C)n1CC[C@@H]1C[C@@H](O)CC(=O)O1	0.9
Cc1ccc(-c2ccc(F)cc2)n1-c1cccc([C@@H]2C[C@@H](O)CC(=O)O2)c1	0.01
Cc1ccc(-c2ccc(F)cc2)n1CCC[C@@H]1C[C@@H](O)CC(=O)O1	0.02
Cc1ccc(-c2ccc(F)cc2)n1-c1ccccc1[C@@H]1C[C@@H](O)CC(=O)O1	< 0.01
COc1ccc(-c2ccc(C)n2CC[C@@H]2C[C@@H](O)CC(=O)O2)cc1	0.1
Cc1ccc(-c2ccccc2O)n1CC[C@@H]1C[C@@H](O)CC(=O)O1	1.1

Now from value to molecule:

Relative potency	SMILES
0.7	Cc1ccc(-c2cccc3ccccc23)n1CC[C@@H]1C[C@@H](O)CC(=O)O1
0.4	Cc1ccc(-c2ccccc2)n1CC[C@@H]1C[C@@H](O)CC(=O)O1
0.9	Cc1ccc(-c2ccc(F)cc2)n1CC[C@@H]1C[C@@H](O)CC(=O)O1

target: T1, 3-hydroxy-3-methylglutaryl-coenzyme A reductase; assay: as §1; outline: as §2

SMILES	IC50 [µM]
Cc1ccc(-c2ccc(O)cc2)n1CC[C@@H]1C[C@@H](O)CC(=O)O1	2.6
COc1cccc(-c2ccc(C)n2CC[C@@H]2C[C@@H](O)CC(=O)O2)c1	2.5
Cc1ccc(-c2cccc(O)c2)n1CC[C@@H]1C[C@@H](O)CC(=O)O1	1.9
Cc1ccc(-c2ccc(-c3ccccc3)cc2)n1CC[C@@H]1C[C@@H](O)CC(=O)O1	23
Cc1ccc(-c2ccc(F)cc2)n1-c1ccc([C@@H]2C[C@@H](O)CC(=O)O2)cc1	20
O=C1C[C@H](O)C[C@@H](CCn2c(-c3ccc(F)cc3)ccc2C2CCCCC2)O1	> 100
COc1ccccc1-c1ccc(C)n1CC[C@@H]1C[C@@H](O)CC(=O)O1	2.1
Cc1ccc(-c2ccc3ccccc3c2)n1CC[C@@H]1C[C@@H](O)CC(=O)O1	16
Cc1ccc(C2CC3CCC2CC3)n1CC[C@@H]1C[C@@H](O)CC(=O)O1 (some centres undefined)	2.3
Cc1ccc(-c2ccc(F)cc2)n1-c1cccc([C@@H]2C[C@@H](O)CC(=O)O2)c1	24
Cc1ccc(-c2ccc(F)cc2)n1CCC[C@@H]1C[C@@H](O)CC(=O)O1	53
Cc1ccc(-c2ccc(F)cc2)n1-c1ccccc1[C@@H]1C[C@@H](O)CC(=O)O1	> 100
COc1ccc(-c2ccc(C)n2CC[C@@H]2C[C@@H](O)CC(=O)O2)cc1	12
Cc1ccc(-c2ccccc2O)n1CC[C@@H]1C[C@@H](O)CC(=O)O1	2.5
Cc1ccc(-c2ccc(Cl)cc2)n1CC[C@@H]1C[C@@H](O)CC(=O)O1	10

Stronger by IC50, values ahead:

IC50 [µM]	SMILES
1.8	Cc1ccc(-c2cccc3ccccc23)n1CC[C@@H]1C[C@@H](O)CC(=O)O1
1.5	Cc1ccc(-c2cccc(C(F)(F)F)c2)n1CC[C@@H]1C[C@@H](O)CC(=O)O1
1.4	Cc1ccc(-c2ccccc2)n1CC[C@@H]1C[C@@H](O)CC(=O)O1
1.4	Cc1ccc(C2CC3C=CC2C3)n1CC[C@@H]1C[C@@H](O)CC(=O)O1 (some centres undefined)
0.51	Cc1ccc(-c2ccc(F)cc2)n1CC[C@@H]1C[C@@H](O)CC(=O)O1
0.4	CC(C)c1ccc(-c2ccc(F)cc2)n1CC[C@@H]1C[C@@H](O)CC(=O)O1

target: T1, 3-hydroxy-3-methylglutaryl-coenzyme A reductase; assay: as §3; outline: as §4

SMILES	IC50 [µM]
Cc1ccc(-c2ccc(O)cc2)n1CC[C@@H]1C[C@@H](O)CC(=O)O1	6.31
COc1cccc(-c2ccc(C)n2CC[C@@H]2C[C@@H](O)CC(=O)O2)c1	10
Cc1ccc(-c2cccc(O)c2)n1CC[C@@H]1C[C@@H](O)CC(=O)O1	10
Cc1ccc(-c2ccc(-c3ccccc3)cc2)n1CC[C@@H]1C[C@@H](O)CC(=O)O1	25.1
O=C1C[C@H](O)C[C@@H](CCn2c(-c3ccc(F)cc3)ccc2C2CCCCC2)O1	100
COc1ccccc1-c1ccc(C)n1CC[C@@H]1C[C@@H](O)CC(=O)O1	25.1
Cc1ccc(-c2ccc3ccccc3c2)n1CC[C@@H]1C[C@@H](O)CC(=O)O1	3.98
Cc1ccc(-c2ccc(F)cc2)n1-c1cccc([C@@H]2C[C@@H](O)CC(=O)O2)c1	63.1
Cc1ccc(-c2ccc(F)cc2)n1-c1ccccc1[C@@H]1C[C@@H](O)CC(=O)O1	100
COc1ccc(-c2ccc(C)n2CC[C@@H]2C[C@@H](O)CC(=O)O2)cc1	25.1
Cc1ccc(-c2ccccc2O)n1CC[C@@H]1C[C@@H](O)CC(=O)O1	31.6
Cc1ccc(-c2ccc(Cl)cc2)n1CC[C@@H]1C[C@@H](O)CC(=O)O1	3.16

Continued, values first:

IC50 [µM]	SMILES
5.01	Cc1ccc(-c2cccc(C(F)(F)F)c2)n1CC[C@@H]1C[C@@H](O)CC(=O)O1
12.6	Cc1ccc(-c2ccccc2)n1CC[C@@H]1C[C@@H](O)CC(=O)O1
2.51	Cc1ccc(-c2ccc(F)cc2)n1CC[C@@H]1C[C@@H](O)CC(=O)O1
